# Screens (PubChem BioAssay)
# RanGTP-Impb inh = disruptors of Ran-importin-beta complex formation – biochemical, FRET, CFP-Ran, YFP-importin-beta, homogeneous, primary screen. hit rate 1.1% among 300,000. cell-free CFP-Ran/YFP-importin-beta FRET ratio. inhibition, % (no concentration beside the values). AID 2216;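 active means more than half of the replicate wells show a fall in the fluorescence ratio signal beyond about 16%, limit read from the data, passing the limit was not always enough; inconclusive means exactly half of the replicate wells pass the set limit; inactive means fewer than half of replicates pass the limit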;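 further: 0% = DMSO wells and 100% = Ran loaded with GDP instead of GTP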
# Runt-SMMHC FRET = Runt domain-CBFb-SMMHC interaction inhibition | Q01196+Q13951 | Cerulean-Runt/Venus-CBFb-SMMHC FRET ratio 530/480, 1 h | inhibition, % at 20 µM | hit rate 0.74% among 220,000;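 active means mean inhibition across duplicate retests at 20 µM reaching about 50%, limit read from the data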;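 further: 0% = DMSO wells and 100% = wells with excess untagged CBFb-SMMHC; inhibitors lower the FRET ratio by blocking Runt binding to CBFb-SMMHC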
# Target sequence (Q01196 whole entry, looked up, the tested form may be a part): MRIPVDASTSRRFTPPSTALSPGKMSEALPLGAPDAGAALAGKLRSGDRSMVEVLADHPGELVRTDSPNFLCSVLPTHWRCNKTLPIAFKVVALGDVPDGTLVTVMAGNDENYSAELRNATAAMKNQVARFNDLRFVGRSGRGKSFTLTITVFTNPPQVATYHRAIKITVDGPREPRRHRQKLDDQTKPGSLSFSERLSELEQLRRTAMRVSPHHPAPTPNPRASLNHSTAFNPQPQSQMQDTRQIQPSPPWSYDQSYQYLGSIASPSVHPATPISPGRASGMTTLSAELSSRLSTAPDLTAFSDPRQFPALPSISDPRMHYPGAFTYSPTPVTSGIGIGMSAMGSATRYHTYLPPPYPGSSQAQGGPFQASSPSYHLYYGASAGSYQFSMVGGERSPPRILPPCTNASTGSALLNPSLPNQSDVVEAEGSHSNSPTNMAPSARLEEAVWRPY
# Target sequence (Q13951 whole entry, looked up, the tested form may be a part): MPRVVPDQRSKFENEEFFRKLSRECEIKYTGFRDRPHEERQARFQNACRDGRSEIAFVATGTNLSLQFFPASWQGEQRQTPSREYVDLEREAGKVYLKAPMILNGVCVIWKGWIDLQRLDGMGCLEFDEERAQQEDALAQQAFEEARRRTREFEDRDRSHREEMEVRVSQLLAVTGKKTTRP
# Runt-CBFb FRET = Runt domain-CBFb interaction inhibition. Q01196+Q13951. Cerulean-Runt/Venus-CBFb FRET ratio 530/480, 1 h. inhibition, % at 20 µM. hit rate 0.46% among 220,000. AID 1496;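 active means inhibition over about 50% at 20 µM in the single-dose screen, limit read from the data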;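 further: 0% = DMSO wells and 100% = excess unlabeled CBFb competitor control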
#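 System: Cerulean-labeled Runt domain protein | Quantity: 100 nM of each labeled protein | Schedule: 1 h compound exposure, room temperature | Detection: Fluorescence energy transfer, 422 nm excitation, 530/480 nm emission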
# Hck-Nef inh = blocks Nef-activated human Hck kinase. AID 463187. Recombinant Hck-YEEI plus Nef, Z-Lyte FRET kinase assay. inhibition, % at 20 µM. hit rate 0.68% among 220,000;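 active means Hck-Nef kinase inhibition above about 50%, limit read from the data; inactive means inhibition below that limit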;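 further: 0% = DMSO with Hck plus Nef and 100% = Hck alone without Nef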
# YIC counter = counter-screen for RanGTP-importin-beta inhibitors: YIC FRET probe | hit rate 40% among 1,000 | Purified YIC probe, intramolecular FRET ratio YFP/CFP | IC50, µM | shares compounds with RanGTP-Impb inh;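 active means fitted half-maximal inhibitory concentration no more than tenfold above the top dose tested; inconclusive means flat fit with 30 to 70% activity, or poor fit; inactive means half-maximal concentration beyond tenfold above the top dose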
# Hck-Nef confirm = confirmation of Hck-Nef kinase inhibitors; shares compounds with Hck-Nef inh; Recombinant Hck-YEEI:Nef, Z-Lyte FRET kinase assay; calls only at 10 µM; hit rate 28% among 1,300;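 active means average inhibition of at least 50%, with Z-scores no higher than 3 in both the phospho-tyrosine peptide and fluorescence counterscreens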
# * hit, by the source's call; i = inactive; ? = inconclusive; · = no result shown. This is a sample that favours compounds with a hit; in the whole collection about 1.9% have one here.
SMILES,RanGTP-Impb inh,Runt-SMMHC FRET,Runt-CBFb FRET,Hck-Nef inh,YIC counter,others
COc1ccc(CCNc2c3ccccc3nc3ccccc23)cc1OC,43*,134*,110*,56*,14*,Hck-Nef confirm=i
Cc1cc(Cl)c(S(=O)(=O)N2CCCC2)cc1OCC(=O)NC1CCCCC1,24*,-1,-3,-2,>50,
CCN(CC)S(=O)(=O)c1ccc(NC(=O)c2ccc(Sc3nncn3C)c([N+](=O)[O-])c2)cc1,23*,2,-4,0,>50,
COc1ccc(CCNC(=O)c2cc3c(=O)n4ccccc4nc3n(CCCN3CCOCC3)c2=N)cc1,20*,·,·,·,21*,
O=C(c1cccc(-c2ccccc2)c1)N1CC[C@@H](N2CCC(O)CC2)[C@H](O)C1,25*,·,·,·,>50,
O=C(Nc1nc2ccc(S(=O)(=O)N3CCCCC3)cc2s1)c1cccnc1,22*,-7,-11,1,>26,
COC(=O)c1c(NC(NC(=O)c2ccccc2)(C(F)(F)F)C(F)(F)F)sc2c1CCN(C)C2,48*,62,14,-8,40*,
COc1ccc(-c2c(C#N)c(N)nc3c2CCCC3)cc1OC,-2,·,·,10,·,
O=C(NCc1ccccn1)c1ccc(CNS(=O)(=O)c2ccc(F)cc2)cc1,1,-1,-6,1,·,
COC(=O)c1ccc(NC(=O)CSc2nn3c(=O)c(C)nnc3s2)cc1,-4,·,·,·,·,
CCCOc1ccc(-c2nn(-c3ccccc3)cc2/C=C2\SC(N)=NC2=O)cc1C,-8,-95,-97,-1,·,
CCC(C)n1c(=N)c(C#N)cc2c(=O)n3cc(C)ccc3nc21 (stereo unspecified),5,·,·,28,·,
Cc1onc(-c2c(Cl)cccc2Cl)c1C(=O)NCC1CCCO1 (stereo unspecified),-3,3,-1,1,·,
CCOC(=O)/C=c1\s/c(=C\c2sccc2C)c(=O)n1CC(=O)NCc1ccc(C)cc1,-41,-221,-67,-8,·,
CCOc1ncccc1C(=O)Nc1ccc(F)c(Cl)c1,2,-2,-5,13,·,
Cc1c(Cl)cccc1NC(=S)NCc1ccco1,-2,1,5,25,·,
O=C(CN1C(=O)NC2(CCCCCC2)C1=O)Nc1ccc2c(c1)CCC2,-3,0,-1,22,·,
Cc1cc(C)c2c(c1)/C(=c1/sc3n(c1=O)CN(c1ccccc1)CN=3)C(=O)N2,54*,0,-2,54*,>50,Hck-Nef confirm=i
O=C(O)c1c2c(nc3ccccc13)/C(=C/c1ccc(OC(F)F)cc1)CCC2,31*,·,·,·,>50,
Cc1ccc(C2=CC(c3ccccc3)n3ncnc3N2)cc1 (stereo unspecified),-5,·,·,·,·,
Cc1c(CC(=O)O)c(=O)oc2c(C)c3occ(-c4ccc(Br)cc4)c3cc12,28*,·,·,·,>26,
COC(=O)C1=CN(c2cc(C)cc(C)c2)C=C(C(=O)OC)C1c1cccc(F)c1,4,·,·,·,·,
CC(C)(C)c1csc(NC(=O)c2cccs2)n1,?,0,-2,3,·,
CC1C=CCC2C(=O)N(c3ccccc3OC(=O)c3cccs3)C(=O)C12 (stereo unspecified),22*,-1,0,18,>50,
CC(c1nc2ccccc2n1Cc1ccccc1)N1CCCCC1 (stereo unspecified),26*,·,·,·,>50,
SMILES,RanGTP-Impb inh,Runt-SMMHC FRET,Runt-CBFb FRET,Hck-Nef inh,YIC counter,others
CC(C)CNC(=O)c1cccc(NC(=O)c2ccc(NC(=O)c3ccco3)cc2)c1,-5,-1,-2,-2,·,
COc1ccc(Br)cc1/C=C/C(=O)NC(=S)Nc1ccc(CN2CCOCC2)cc1,50*,·,·,·,>50,
CC(C)c1ccc(NC(=O)c2snc3ccc(Cl)cc23)cc1,0,3,-2,2,·,
CS(=O)(=O)N(CC(=O)NCc1ccncc1)Cc1ccc(Cl)cc1,·,-2,0,14,·,
COc1ccc2c(C)c(C(=O)N3CC[C@@H](N4CCC(O)CC4)[C@H](O)C3)oc2c1,16*,·,·,·,>50,
CCOc1ccc(NS(=O)(=O)c2ccc3c(c2)CCN3C(=O)CCC(=O)O)cc1,28*,-3,-1,0,>50,
Cc1ccc(OCC(=O)N2N=C(c3ccncc3)CC2(O)C(F)(F)F)cc1C (stereo unspecified),4,0,2,17,·,
N#CC1=C(N)N2C(=C(C#N)C1c1ccccc1)Sc1ccccc12 (stereo unspecified),?,-69,-60,2,·,
COC(=O)C(C#N)c1nc2ccccc2nc1N1CCN(Cc2ccc3c(c2)OCO3)CC1 (stereo unspecified),-2,26,13,·,·,
CCOC(=O)CSc1nnc(CSc2nc3sc4c(c3c(=O)[nH]2)CCCC4)n1-c1ccccc1,32*,-13,-10,1,>50,
O=C(NC1=NCCS1)c1cc(-c2cccnc2)nc2ccccc12,15*,-1,-5,13,>50,
O=C(CCc1ccncc1)NC1CCCc2c1cnn2-c1ccc(F)cc1F (stereo unspecified),3,·,·,·,·,
CC(C)Sc1nc(N2CCOCC2)c2c3c(sc2n1)COC(C)(C)C3,23*,0,-2,-1,>50,
COc1ccc(Nc2nc(-c3cccs3)nc3ccccc23)cc1S(=O)(=O)N1CCOCC1,1,·,·,·,·,
Cc1ccc(NC2=CC(=O)CC(C)(C)C2)cc1C,1,2,0,-1,·,
O=C(c1cc2c(=O)n3ccccc3nc2s1)N1CCN(Cc2ccccc2)CC1,21*,·,·,·,>50,
c1ccc(Nc2nc3ccccc3n3nnnc23)cc1,36*,44,22,6,24*,
Cc1cc(N2CCN(C)CC2)nc2ccc(NC(=S)N3CCC4(CC3)OCCO4)cc12,-3,4,6,-3,·,
CC(=O)Nc1ccc(/C(C)=N/Nc2nc(Nc3cccc4ccccc34)nc(N3CCOCC3)n2)cc1,-3,-3,-1,-1,·,
CC1Cc2cc(/C(O)=C3/C(=O)C(=O)N(Cc4ccncc4)C3c3ccc(N(C)C)cc3)ccc2O1 (stereo unspecified),22*,·,·,·,>50,
CSc1nsc2nc(=O)c(/C=C3\C=Nc4ccccc43)c(N)n12,26*,51*,14,0,28*,
O=C(NC1CC1)c1ccc(CS(=O)c2ccc(Br)cc2)o1 (stereo unspecified),0,·,·,·,·,
CCCn1c(SCC(=O)Nc2ccc(NC(C)=O)cc2)nc2c1c(=O)n(C)c(=O)n2C,17*,·,·,·,>50,
C/C(=N\NC(=O)c1ccn(C)n1)c1cccc(NC(=O)c2ccc(C)s2)c1,2,4,-2,3,·,
C/C(=N\Nc1ccc([N+](=O)[O-])cc1)c1ccc(-n2nncc2C)cc1,2,-26,-15,0,·,
CCN(CC)Cc1c(CC(C)C)oc(C)c1C(=O)O,21*,-4,3,0,>50,
C/C(=N\OCC(=O)OCC(=O)NC(=O)c1ccccc1)c1ccc2c(c1)OCO2,17*,·,·,·,>50,
